This is a sample that favours compounds with a hit; in the whole collection about 1.2% have one here.
ABHD5 PLIN5 PPI = inhibitors of human ABHD5-perilipin-5 interaction; Split G. princeps luciferase complementation, luminescence, 4 h; inhibition, % at 4 µM; Q00G26+Q8WTS1; AID 602281; hit rate 0.78% among 360,000;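 active means inhibition above the mean inhibition across every tested compound plus 3 SD, cut at about 22% in these data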
FN deposit inh = fibronectin deposition inhibition | inhibition, % at 12.6 µM | AH1F fibroblasts, Alexa488-fibronectin deposition fluorescence, overnight | hit rate 0.086% among 350,000 | AID 743247;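 active means mean inhibition across replicates of 30% or more, regardless of how many single replicates reach that level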
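Schedule: 1 h cell adhesion before compound, then overnight fibronectin incubation; test system: AH1F fibroblast monolayer depositing Alexa488-labelled fibronectin into matrix; quantity: 10000 AH1F cells per well; probe or stimulus: fluorescent fibronectin at 24 nM final; signal: fluorescence, ex 485 nm, em 525 nm; evaluation: percent inhibition as loss of matrix-bound fibronectin fluorescence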
A3A deaminase = blocks human APOBEC3A ssDNA deamination; hit rate 0.41% among 330,000; inhibition, % at 20 µM; P31941; recombinant A3A, FAM/TAMRA ssDNA deamination fluorescence; AID 493011;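 active means at least 40% inhibition at 20 µM here, with at most 30% in a related deaminase screen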
APOBEC3G inh = blocks human APOBEC3G single-stranded DNA deamination | recombinant A3G, ssDNA deamination FAM/TAMRA fluorescence | inhibition, % at 20 µM | hit rate 0.28% among 330,000 | AID 493012;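 active means inhibition of at least 40% at 20 µM, with no more than 30% in the related APOBEC3A deaminase screen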
ABHD5-PLIN5 conf = confirmation of human ABHD5-PLIN5 interaction inhibitors; biochemical ABHD5-PLIN5 interaction, luminescence; AID 651612; inhibition, % at 4 µM; hit rate 67% among 2,200; shares compounds with ABHD5 PLIN5 PPI; in the data active means inhibition above about 23%
HNF4 split-luc = HNF4 split-luciferase signal hit, counter-screen | shares compounds with ABHD5 PLIN5 PPI | HNF4 dimerization, luminescence, biochemical | inhibition, % at 4 µM | hit rate 77% among 2,200;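 active means mean inhibition across replicate wells exceeding the computed hit threshold, cut at about 13% in these data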;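 further: light from luciferase halves that rejoin when HNF4 fusion proteins dimerize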
Target sequence (P41235 whole entry, looked up, the tested form may be a part): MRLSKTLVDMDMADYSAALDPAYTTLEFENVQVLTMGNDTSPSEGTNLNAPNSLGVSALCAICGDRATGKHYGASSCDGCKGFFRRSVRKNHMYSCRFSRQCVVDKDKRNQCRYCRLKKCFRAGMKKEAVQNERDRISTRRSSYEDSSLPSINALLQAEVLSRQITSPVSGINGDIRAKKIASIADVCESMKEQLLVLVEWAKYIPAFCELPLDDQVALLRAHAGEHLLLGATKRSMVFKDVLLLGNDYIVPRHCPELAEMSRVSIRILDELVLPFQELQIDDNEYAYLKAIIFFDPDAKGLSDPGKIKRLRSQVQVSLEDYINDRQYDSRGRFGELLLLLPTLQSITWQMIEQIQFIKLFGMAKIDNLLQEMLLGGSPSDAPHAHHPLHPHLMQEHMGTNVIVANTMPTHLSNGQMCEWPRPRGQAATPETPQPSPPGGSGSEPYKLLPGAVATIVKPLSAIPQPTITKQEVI
Hits are given with their value; i = inactive; nt = no result given.

SMILES | ABHD5 PLIN5 PPI | FN deposit inh | A3A deaminase | APOBEC3G inh | ABHD5-PLIN5 conf | HNF4 split-luc
C[C@@H]1CN([C@H](C)CO)S(=O)(=O)c2ccc(-c3ccc(C#N)cc3)cc2O[C@@H]1CN(C)C(=O)CN(C)C | nt | i | nt | nt | nt | nt
CCOC(=O)/C=C/C(=O)Nc1ccc(S(=O)(=O)Nc2c(C)cc(C)cc2C)cc1 | i | i | i | i | nt | nt
COc1cccc(-n2nc(C#N)c(Cl)cc2=O)c1 | 29.2 | i | i | i | 36.8 | 41.3
COC(=O)c1ccc2nc(-c3ccco3)c(Cc3cccc(F)c3)n2c1 | 56.8 | i | nt | nt | 48.2 | 83.0
Cc1ccc2nc(C(C)(C)C)c(Cc3ccsc3)n2c1 | 40.4 | i | nt | nt | 54.5 | 47.6
Cc1cc(NS(=O)(=O)c2ccc(NC(=O)/C=C/c3ccc(C)o3)cc2)nc(C)n1 | 28.6 | i | i | i | 51.3 | 60.3
O=C(C=Cc1ccccc1)CC(c1ccccc1)N1CCOCC1 (configuration not stated) | 76.6 | i | nt | nt | 99.6 | 95.5
O=C(c1ccccc1)C(CN1CCCCC1)c1ccccc1 (configuration not stated) | 29.0 | i | nt | nt | i | 94.8
COC(=O)c1cccc(S(=O)(=O)N(Cc2ccco2)Cc2cc3cc(OC)ccc3[nH]c2=O)c1 | 42.3 | nt | i | i | 55.7 | 66.1
Cc1ccccc1S(=O)(=O)N1C[C@H](O)COC[C@H]2O[C@H](CC(=O)NCCc3ccccc3)CC[C@@H]21 | nt | i | nt | nt | nt | nt
COc1ccc(-c2cc(N)n(S(=O)(=O)c3c(F)c(F)c(F)c(F)c3F)n2)cc1OC | 30 | nt | i | i | 50 | i
CCOc1ccc(C(=O)C(CN2CCOCC2)c2ccccc2)cc1 (configuration not stated) | i | i | nt | nt | nt | nt
CCCCCNC(=O)C(c1ccc(C#N)cc1)n1c(=O)c(-c2ccco2)nc2ccccc21 (configuration not stated) | 75.2 | i | nt | nt | 43.8 | i
CO[C@@H]1CN(C)C(=O)c2ccc(NS(C)(=O)=O)cc2OC[C@H](C)N(C(=O)c2ccc3c(c2)OCO3)C[C@H]1C | nt | i | nt | nt | nt | nt
Cc1ccccc1NC(=S)NCc1ccc2c(c1)cc(C)n2C | i | i | i | i | nt | nt
CCN1CCN(c2ccc(S(=O)(=O)N3CCCCC3)cc2NC(=O)COc2ccccc2)CC1 | i | i | i | i | nt | nt
CCOC(=O)CSc1nnc(NCC(=O)OC(C)C)c(=O)[nH]1 | 26.9 | nt | i | i | 48.5 | 97.8
CN(C)c1ccc(/C=C2/C[N+](C)(C)C/C(=C/c3ccc(N(C)C)cc3)C2=O)cc1 | 39 | i | nt | nt | 50 | 42
CN(C)CCCN(C(=O)c1ccc(S(=O)(=O)N(C)Cc2ccccc2)cc1)c1nc2cc3c(cc2s1)OCO3 | 24 | i | i | i | i | i
O=C(NCC[C@H]1CC[C@@H](NC(=O)C2CCCCC2)[C@@H](CO)O1)c1cc(Cl)cc(Cl)c1 | nt | i | nt | nt | nt | nt
COc1ccc(/C=C2\COc3ccccc3C2=O)cc1OC | 33 | i | i | i | 76 | 71
Cc1ccc(C)c(NC(=O)c2ccc3ccccc3n2)c1 | i | nt | i | i | nt | nt
O=C(/C=C/c1ccc(NC(=O)c2ccccc2-c2ccccc2C(=O)O)cc1)c1ccccc1 | 24.1 | i | i | i | 59.6 | 33.9
C[C@H]1CC=CC[C@H](c2ccc3c(c2)OCO3)NC(=O)[C@H](Cc2ccccc2)N(C)C(=O)c2ccccc2O1 (mixture of isomers) | nt | i | nt | nt | nt | nt
CC(=O)OCC1=C(C(=O)O)N2C(=O)C(NC(=O)c3ccc(F)cc3)C2SC1 (configuration not stated) | 30 | i | i | i | i | 28
SMILES | ABHD5 PLIN5 PPI | FN deposit inh | A3A deaminase | APOBEC3G inh | ABHD5-PLIN5 conf | HNF4 split-luc
Cc1ccc(-c2cc(C(=O)Nc3ccccc3C(N)=O)c3ccccc3n2)o1 | 43.3 | i | i | i | 27.9 | 27.8
C[C@@H]1CN([C@H](C)CO)C(=O)c2cc(C#CC3CCCCC3)cnc2O[C@H]1CN(C)C | nt | i | nt | nt | nt | nt
COc1ccc2oc(=O)c(C(=O)NCc3ccco3)cc2c1 | 34 | i | i | i | i | i
O=C(O)c1ccccc1Sc1c([N+](=O)[O-])cc(C(F)(F)F)cc1[N+](=O)[O-] | 27.0 | i | i | i | 46.5 | 29.5
C[C@H]1CC=CC[C@H](c2ccc3c(c2)OCO3)NC(=O)[C@H](C)N(C)C(=O)c2ccccc2O1 (mixture of isomers) | nt | i | nt | nt | nt | nt
C[C@@H]1CN([C@@H](C)CO)C(=O)c2cc(C3=CCCC3)cnc2O[C@@H]1CN(C)S(=O)(=O)c1cn(C)cn1 | nt | i | nt | nt | nt | nt
CCCn1nc2cc(C(=O)N(CC)c3ccc(OC)cc3)ccc2c1OCC | 71.3 | i | i | i | i | i
Cc1cccc(CS(=O)(=O)c2ncc(Cl)c(C(=O)NCc3ccc4c(c3)OCO4)n2)c1 | 49.5 | i | i | i | 86.8 | 105.4
CCn1c2ccccc2c2cc(NC(=O)CSc3nnc(C4CC4)n3Cc3ccco3)ccc21 | 30.9 | nt | i | i | i | 24.6
Cc1ccnc(NC(=S)NC(=O)/C=C/c2ccco2)c1 | 24 | nt | i | i | i | i

High-throughput results (PubChem BioAssay)
